Among the data in ChEMBL document CHEMBL3297648, “Diterpenoids from the Chinese liverwort Heteroscyphus tener and their antiproliferative effects” (J Nat Prod, 2014) are Activity and inhibition values, retold here.

Test [1] in a line: Cell cycle arrest in human PC3 cells assessed as accumulation at G0/G1 phase at 10 uM after 24 hrs by propidium iodide staining based flow cytometry (reference value: 66.57%). In kind it is functional. Conditions: PC-3. Background: Flow cytometry measures light scatter and fluorescence of single cells or particles in a stream.
Test [2] is described as follows: Cell cycle arrest in human PC3 cells assessed as accumulation at subG1 phase at 20 uM after 24 hrs by propidium iodide staining based flow cytometry (reference value: 0.13%). In kind it is functional. Conditions: PC-3.
Another test deals with PC-3. Nature of the test: Increase in p21CIP1 protein expression in human PC3 cells after 2 to 48 hrs by western blot analysis. In kind it is functional, cell-based. Summed up: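 Western blot of cyclin D1, cyclin E, Cdk4 and p21 in PC3 and DU145 lysates. Lysis in RIPA buffer plus protease inhibitors, BCA quantification, 12% SDS-PAGE, nitrocellulose transfer, milk block, primaries overnight at 4 °C, secondary 1:2000 for 45 min, ECL read-out. GAPDH served as loading control.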

For test [3], the system named is DU-145. Nature of the test: Induction of apoptosis in human DU145 cells assessed as necrotic cells at 20 uM after 4 hrs by Annexin V-FITC/propidium iodide staining based flow cytometry (reference value: 0.21%). In kind it is functional. In outline: (§1)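 Cells seeded in 6-well plates for 24 h, then given 20 μM for the stated times. Cells were trypsinized, PBS-washed, stained with annexin V-FITC/PI, and analysed immediately by flow cytometry. Means ± SD of three independent experiments; Student's t test against untreated control.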

The subject of test [4] is DU-145. The test can be described thus: Induction of apoptosis in human DU145 cells assessed as necrotic cells at 20 uM after 12 hrs by Annexin V-FITC/propidium iodide staining based flow cytometry (reference value: 0.21%). In kind it is functional. In outline: as §1
For test [5], the system named is DU-145. Nature of the test: Induction of apoptosis in human DU145 cells assessed as PARP cleavage at 20 uM after 12 hrs by western blot analysis. In kind it is functional, cell-based. Summed up:
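Cells exposed to 20 μM for the stated times. Lysis in RIPA plus protease inhibitors, BCA protein assay, equal protein on 12% SDS-PAGE, transfer to nitrocellulose. Blocking in 5% milk/TBST 1 h; primary antibodies overnight at 4 °C; secondary 1:2000 for 45 min; ECL detection. GAPDH served as loading control.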

Test [6] deals with DU-145. The test can be described thus: Antiproliferative activity against human DU145 cells assessed as inhibition of cell viability at 20 uM pretreated for 1 hr with 5 mM antioxidant NAC measured after 24 hrs by MTT assay. In kind it is functional, cell-based. (Tetrazolium assays rely on reduction of a dye to a coloured formazan, in cell work by metabolically active cells.)

The structures appear in SMILES notation. Active and inactive are the calls of the source. The rule behind the calls is not given here.

Turning to `C=C[C@@](C)(O)CC[C@@H]1C(C)=CC[C@@H]2C(C)(C)CCC[C@@]12C`, the Activity was 73% in test [1], 2.39% in test [2], 1.54% in the test with DU-145 [3] and 1.05% in the test with DU-145 [4]. Further, the result with PC-3 and with DU-145 [5] was Active. Besides, the inhibition result in the test with DU-145 [6] was “inactive”.
